# Test results reported in ChEMBL document CHEMBL4513216, “Probing the Open Global Health Chemical Diversity Library for Multistage-Active Starting Points for Next-Generation Antimalarials” (ACS Infect Dis, 2020).
# Test: Toxicity liver stage against HepG2, at 10uM
# Format: cell-based
# Design: test concentration 10 uM, cell line HepG2-A16-CD81EGFP
# Conditions: human, HepG2-A16-CD81EGFP cells; read-out: INHIBITION
# Summary of the method: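 Uninfected HepG2-A16-CD81EGFP cells, 3 × 10^3 per well, 1536-well, plated on prespotted compound at 10 μM final, parasite-free screening media added to match infected plates; puromycin 10 μM positive, DMSO 0.5% negative; run in parallel with 48 h PbLuc assay at 37 °C, 5% CO2; viability by CellTiter-Glo luminescence, normalized to controls.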
row,SMILES,cytotoxicity at 10 µM
1,COCC(=O)NC[C@H]1OC[C@@H](NC2CCC(F)(F)CC2)[C@@H]1O,-3.32%
2,Cn1cc(CNC[C@H]2Cn3ccnc3CO2)c2ccccc21,-1.91%
3,CCC1CN(CC(=O)NCCN(CC)CC)c2ccccc2S1 (stereo unspecified),-1.23%
4,Cc1nc(N2CCCC2)nc(C)c1NS(C)(=O)=O,1.61%
5,Cc1cnc(C(=O)N2CC[C@H]3C[C@@H](c4nc(C)cs4)O[C@@H]3C2)cn1,9.32%
6,O=C(Cn1nc(Br)nc1Br)N1CCCCC1,-4.38%
7,CN(C)C(CNS(=O)(=O)c1ccc(F)cc1F)c1cccn1C (stereo unspecified),-13.9%
8,O=C(NCc1cccnc1)C1=NOC2(CCN(S(=O)(=O)C3CC3)C2)C1 (stereo unspecified),-7.36%
9,COCC1c2c(cnn2C)CCN1Cc1ccoc1 (stereo unspecified),-10.8%
10,O=C(Cn1nc(C(F)(F)F)c(Br)c1C1CC1)N1CCOCC1,-0.614%
11,O=C(O)CCC(=O)Nc1nn(Cc2ccccc2Cl)cc1Cl,7%
12,Cc1nn(C)c2cn(C(C)C(=O)NCc3ccc(F)cc3)nc12 (stereo unspecified),9.46%
13,COc1ccc(-c2cc(C3(O)CCN(C)CC3)on2)cc1,3.89%
14,COCCNC(=O)c1nnn(Cc2ccccc2)c1OC,11.6%
15,O=C(c1cc2cccc(F)c2[nH]1)N1C[C@@H](O)[C@H](N2CCCC2)C1,0.152%
16,FC(F)(F)c1cc(C2CCCN(c3cnccn3)C2)n2ccnc2n1 (stereo unspecified),6.39%
17,Cc1nn(C)cc1NC(=O)CN1CCN(C2CCCC2)C(=O)C1,6.89%
18,CN1CCOC(C)(C(=O)Nc2nccs2)C1 (stereo unspecified),4.92%
19,CCCn1nccc1-c1cnc(CC2CCN(C(C)=O)C2)cn1 (stereo unspecified),-6.88%
20,COc1ccc2c(c1)NC(C1CCNCC1)NS2(=O)=O (stereo unspecified),-2.86%
21,Cc1nnsc1C(=O)N1CCCCC1c1cc2nc(C)c(C)c(O)n2n1 (stereo unspecified),-5.93%
22,CN(C)C(=O)CN1CCCCC1c1nc(N)ncc1-c1ccccc1 (stereo unspecified),4.19%
23,CCn1cc(CN2CC3CCCN3C[C@H]2C)c(C)n1 (stereo partly specified),0.951%

row,SMILES,cytotoxicity at 10 µM
1,O=C(CC(SC1CCCCC1)C(=O)O)c1ccc(Br)cc1 (stereo unspecified),3.43%
2,O=S(=O)(c1cc(F)ccc1F)N1CCCC1c1ccncc1 (stereo unspecified),14.3%
3,COc1ccc(CN(C)Cn2cc(C)n(-c3cc(C)on3)c2=O)cc1,3.36%
4,O=S(=O)(c1cncc(F)c1)N1CCC2(CCCCC2)C1,-4.61%
5,CN(Cc1cccc(OC(F)(F)F)c1)C(=O)Cc1ccon1,-9.61%
6,CCc1nnc2n1CCN(C(C(=O)N(CC)CC)c1ccccc1)C2 (stereo unspecified),-0.77%
7,CC(C)(C)c1n[nH]c(C2CN(CC3CCC3)CCO2)n1 (stereo unspecified),9.15%
8,Cc1ccc(C)c(Oc2ccc(CNC(=O)C3CCC(=O)N3)cn2)c1 (stereo unspecified),5.98%
9,O=C(NCC1CCCN1CCc1ccccc1)NCC1(O)CCC1 (stereo unspecified),-3.06%
10,CCCn1nc(C(=O)NCCc2nnc3n2CCC3)ccc1=O,3.38%
11,COC(=O)c1ccc(N(C(=O)c2cc(Cl)ccn2)C(C)C)c(C)c1,7.51%
12,COc1cc(C#N)ccc1OCC(=O)NS(=O)(=O)c1cccnc1,5.41%
13,Cc1ccc(NC(C(N)=O)c2ccc(F)cc2)cc1 (stereo unspecified),9.19%
14,O=C(Cc1ccc(F)cc1)NCCNS(=O)(=O)c1ccc(F)c(F)c1,-6.7%
15,CC(C)CCC(=O)NCC(=O)N1CCCCCC1c1ccco1 (stereo unspecified),7.47%
16,C[S+]([O-])c1nncn1CC(=O)c1ccc(Br)cc1 (stereo unspecified),0%
17,Cc1cccc(C)c1OCC(O)CNCc1c(C)nn(C)c1N(C)C (stereo unspecified),-1.47%
18,CS(=O)(=O)N1CCc2c(cccc2NC(=O)Nc2ccccn2)C1,-6%
19,CCN(Cc1ccoc1)C(=O)NC1CCN(CC2CC2)C1 (stereo unspecified),-0.525%
20,CCN(Cc1ccc(Cl)c(Cl)c1)C(=O)CCn1cncn1,9.87%
21,Cc1ccc(CNCc2cccc(NC(=O)CCN3CCOCC3)c2)s1,-1.91%
22,Cc1nc(C2CN(Cc3ccccc3C)CCO2)no1 (stereo unspecified),-1.51%
23,COC[C@@]12CCC[C@@H]1CN(C(=O)COc1ccccc1OC)C2,-106%

row,SMILES,cytotoxicity at 10 µM
1,O=S(=O)(c1ccccc1)N1CCC[C@]2(C[C@H](OCC3CC3)CO2)C1,-75.9%
2,CC(C)c1nc(CN(C)C(=O)CCc2ccc3c(c2)OCO3)cs1,-15.8%
3,Cc1cc(C)n(CCCC(=O)N2CC[C@H]3NCCC[C@]3(CO)C2)n1,-0.862%
4,COCCC(=O)N1C[C@H](C(C)C)[C@@H](N(C)C)C1,5.75%
5,COc1ccccc1OC1CCN(C(=O)c2cccc(O)c2C)CC1,12.5%
6,CCS(=O)(=O)N1CCC(c2nccn2Cc2ccccn2)CC1,6.27%
7,CNC(=O)c1cc(NC(=O)NCC2CCS(=O)(=O)C2)ccc1OC (stereo unspecified),9.57%
8,O=C(c1ccc(S(=O)(=O)NCc2ccncc2)cc1)N1CCNCC1,2.3%
9,CC(=O)NCCNCc1cn(CCN2CCSCC2)nc1C,0.95%
10,CCc1c(C)sc2ncnc(N3CC[C@@H](N4CCOCC4)[C@H](O)C3)c12,-4.24%
11,COCCN(C)C(C(=O)O)c1ccc(C)c(C)c1 (stereo unspecified),-9.47%
12,Cc1nc(C(=O)N2CCC3(CC2)CC(=O)N(CC2CCCO2)C3)cs1 (stereo unspecified),2.34%
13,Cc1cc(C(F)(F)F)nc(CNc2nc(C)nc3c2cnn3C)n1,-2.24%
14,Cc1noc(C)c1CN1CCn2nc(CCC(=O)N3CCCC3)cc2C1,-4.52%
15,CNCCNc1nccc(-c2cn(C)nc2C)n1,2.35%
16,Cc1nc(C)n(CCCNc2ncnc3onc(C)c23)n1,-7.12%
17,CCOCc1nc2c(c(N3CCN4CCCC4C3)n1)CCNCC2 (stereo unspecified),0.394%
18,N#Cc1cccc(NC(=O)N2CCC3(CCC(=O)N(C4CC4)C3)CC2)c1,3.9%
19,CCc1ccc(CN2CCN(c3ccc(C(N)=O)cn3)CC2)nc1,4.95%
20,Cc1nc(N)nc(C)c1CC(=O)N1CCCCC1c1cccc(F)c1 (stereo unspecified),-2.06%
21,C=C(C)COc1ccccc1CN1CCC(NC(C)=O)CC1,11.9%
22,OC1(CN2CCCC2)COCCN(c2ncnc3[nH]ccc23)C1 (stereo unspecified),10.7%
23,CCN(Cc1cc(Cl)ccc1OC)Cc1ncnn1CC,3.9%

row,SMILES,cytotoxicity at 10 µM
1,O=C(COc1cccnc1)N1CCOC(C(F)(F)F)C1 (stereo unspecified),-11.5%
2,CN(CCSc1ccccc1)C(=O)C(c1cccnc1)N1CCOCC1 (stereo unspecified),4.94%
3,Cc1cc(-c2ccc(C(=O)O)cc2)nc(C2CCCN(C(C)C)C2)n1 (stereo unspecified),5.61%
4,O=C(c1ccccc1)N1CCN(CC(O)c2ccc(F)cc2)CC1 (stereo unspecified),-8.24%
5,Cc1cccc2nc(CN3CCCC3Cn3cccn3)cn12 (stereo unspecified),0.893%
6,CCc1ncc2c(n1)CN(CC(=O)Nc1cccnc1)CC2,-1.1%
7,O=C(CN1CCCC(Cn2cncn2)C1)NCc1ccccc1F (stereo unspecified),-4.65%
8,Cc1cccc(-c2noc(CN3CCCC3Cn3cncn3)n2)c1 (stereo unspecified),0.983%
9,Cc1cnn(CC2CN(CC(=O)NCc3ccc(C)s3)CCO2)c1 (stereo unspecified),0.742%
10,Cc1nccn1C1CCCN(C(=O)c2cccc(S(C)(=O)=O)c2)C1 (stereo unspecified),-11.6%
11,CC(C)CCN(C(=O)c1ccc(-n2ncc(C#N)c2N)cc1)C1CC1,-23.6%
12,c1cnnc(N2CCCC2CNCc2cccs2)c1 (stereo unspecified),-9.61%
13,CCn1ccnc1CN1CCCN(C(=O)Cc2csc(C)n2)CC1,-2.12%
14,COc1ccccc1C(=O)N(C)C1CCN(c2ccccn2)CC1,-15.4%
15,CC(C)c1nnc(CNC2CCCN(Cc3noc(C4CC4)n3)C2)o1 (stereo unspecified),-5.62%
16,O=C(NCC1CCOC1)c1csc(-c2cccc(Cl)c2)n1 (stereo unspecified),-7.41%
17,CCN1CCN(C(=O)CCc2c(C)noc2Cl)CC1,-4.37%
18,O=C(CC1CCCO1)NCc1ccccc1Cn1cncn1 (stereo unspecified),-2.55%
19,CCN(CC)Cc1ccc(C(=O)N2CCCCC2Cn2cccn2)o1 (stereo unspecified),-7.89%
20,Cc1nc(C)n(C2CCCN(C(=O)c3ccc4c(c3)COC4)C2)n1 (stereo unspecified),-9.12%
21,CC(=O)N(Cc1noc(C2CC2)n1)C1CCN(Cc2nccn2C)C1 (stereo unspecified),-5.65%
22,Cc1cc(CNc2cc(Cl)ccc2Cl)no1,18.9%
23,O=C(c1ccc(NC2CC2)nc1)N1CCCC(n2cccn2)C1 (stereo unspecified),-12.2%

row,SMILES,cytotoxicity at 10 µM
1,CN(C)C(=O)N1CCN(Cc2noc(Cc3ccccc3)n2)CC1,-8.8%
2,CCn1cc(NC(=O)C2CCN(Cc3ccccc3C#N)CC2)cn1,1.13%
3,O=C(NCCNc1cnccn1)N1CCCC1,3.92%
4,c1ccc(CN2CCN(Cc3cscn3)CC2)cc1,-2.69%
5,CN1CC(=O)N(c2ccsc2)CC12CCN(C(=O)c1cccn1C)C2 (stereo unspecified),-75.7%
6,CN1CCOCC2(CCCN(C(=O)Cc3ccncc3)C2)C1 (stereo unspecified),-84.6%
7,Cc1nc(CN2CCc3cc(C(=O)O)c(N(C)C)nc3CC2)cs1,3.42%
8,CNC(=O)CN1CC[C@H]2CN(C(=O)c3ccccc3F)C[C@H]2C1,-1.34%
9,Cc1ccccc1CN1CC[C@H]2C[C@H](C(=O)N(C)C)O[C@H]2C1,4.36%
10,O=C(C[C@@H]1COC[C@H]2CN(Cc3cccnc3)C[C@@H]12)N1CCOCC1,-3.35%
11,O=C1[C@H]2CN(c3ncccn3)C[C@H]2CN1CCN1CCCC1,2.2%
12,CN1CCc2onc(CNc3ncccn3)c2C1,1.58%
13,COC1COC2(CCN(Cc3ccc(Cl)cc3)CC2)C1 (stereo unspecified),2.2%
14,COCCN1CCC(c2nc3ccc(NC(C)C)cn3n2)CC1,-5.26%
15,CN(C)C(=O)CN1CCC2(COCc3cnc(N4CCOCC4)nc32)C1 (stereo unspecified),-70.5%
16,Cc1nc(CN2C[C@@H]3CN(C(=O)[C@H]4CCCO4)C[C@@H]3C2=O)cs1,-81.5%
17,CS(=O)(=O)NC1CC2(CCN(CC3CC3)CC2)Oc2ccccc21 (stereo unspecified),-5.34%
18,C=c1ncsc1=C1NN=C(C2CCCN2C(=O)Cn2cccn2)O1 (stereo unspecified),4%
19,Cc1nnc(SCC(=O)N2C[C@@H]3CC[C@H]2CN(c2ncccn2)C3)[nH]1,2.24%
